Consider 16 compounds from ChEMBL document CHEMBL1800050, “A new class of phenazines with activity against a chloroquine resistant Plasmodium falciparum strain and antimicrobial activity” (J Med Chem, 2011).

The subject of series [1] is Plasmodium falciparum. The series can be described thus: Antimalarial activity against chloroquine-sensitive Plasmodium falciparum NF54 infected in human erythrocytes assessed as reduction of parasitemia level at 3 uM after 2 days by Geimsa staining based light microscopic analysis (reference value: 1.21 +/- 0.12%). In kind it is functional. Also on record: scale not given: the % may be the effect or the level left.

Series [2] concerns Plasmodium falciparum. Nature of the series: Antimalarial activity against chloroquine-sensitive Plasmodium falciparum NF54 infected in human erythrocytes assessed as reduction of parasitemia level at 3 uM after 3 days by Geimsa staining based light microscopic analysis (reference value: 2.55 +/- 0.21%). More on the design: scale not given: the % may be the effect or the level left. In kind it is functional.

The test system of series [3] is Plasmodium falciparum. The series can be described thus: Antimalarial activity against chloroquine-sensitive Plasmodium falciparum NF54 infected in human erythrocytes assessed as inhibition of parasite growth after 72 hrs by Geimsa staining based light microscopic analysis. Particulars: NF54, 72 h. Type of series: functional, organism-based.
Series [4] has as its system Plasmodium falciparum. Nature of the series: Antimalarial activity against chloroquine-sensitive Plasmodium falciparum NF54 infected in human erythrocytes assessed as reduction of parasitemia level at 3 uM after 1 day by Geimsa staining based light microscopic analysis (reference value: 0.97 +/- 0.1%). In kind it is functional. More on the design: scale not given: the % may be the effect or the level left.

Series [5] relates to Plasmodium falciparum. Nature of the series: Antimalarial activity against chloroquine-sensitive Plasmodium falciparum NF54 infected in human erythrocytes assessed as reduction of parasitemia level at 3 uM after 4 days by Geimsa staining based light microscopic analysis (reference value: 2.73 +/- 0.16%). More on the design: scale not given: the % may be the effect or the level left. Type of series: functional.

In series [6] the test system is Plasmodium falciparum. The series can be described thus: Antimalarial activity against chloroquine-sensitive Plasmodium falciparum NF54 infected in human erythrocytes assessed as reduction of parasitemia level at 20 uM after 1 day by Geimsa staining based light microscopic analysis (reference value: 0.97 +/- 0.1%). Type of series: functional. More on the design: scale not given: the % may be the effect or the level left.

The test system of series [7] is Mus musculus. The series can be described thus: Toxicity in […] Plasmodium berghei ANKA infected C57BL/6 mouse assessed as mortality with anemia at 100 mg/kg, ip administered 3 to 9 days post infection measured on day 10. More on the design: dose 100 mg/kg, route intraperitoneal. In kind it is organism-based. Conditions: in vivo. In a few lines:
(§1)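 Infected C57BL/6 mice were followed over time for blood parasitemia and for survival, with a chloroquine-treated group as reference. Death from cerebral malaria and later death from anemia were recorded separately.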

Series [8] has as its system Plasmodium falciparum. Nature of the series: Antimalarial activity against chloroquine-sensitive Plasmodium falciparum NF54 infected in human erythrocytes assessed as reduction of parasitemia level at 20 uM after 3 days by Geimsa staining based light microscopic analysis (reference value: 2.55 +/- 0.21%). More on the design: scale not given: the % may be the effect or the level left. Type of series: functional.

For series [9], the system named is Plasmodium berghei. The series can be described thus: Antimalarial activity against […] Plasmodium berghei ANKA infected in C57BL/6 mouse assessed as protection against cerebral malaria at 100 mg/kg, ip administered 3 to 9 days post infection by Geimsa staining based microscopic analysis. Also on record: dose 100 mg/kg. In kind it is functional, organism-based. In a few lines:
as §1

Series [10] relates to Plasmodium falciparum. The series can be described thus: Antimalarial activity against chloroquine-sensitive Plasmodium falciparum NF54 infected in human erythrocytes assessed as reduction of parasitemia level at 20 uM after 2 days by Geimsa staining based light microscopic analysis (reference value: 1.21 +/- 0.12%). Type of series: functional. More on the design: scale not given: the % may be the effect or the level left.

Series [11] relates to Plasmodium falciparum. Nature of the series: Antimalarial activity against chloroquine-sensitive Plasmodium falciparum NF54 infected in human erythrocytes assessed as reduction of parasitemia level at 20 uM after 4 days by Geimsa staining based light microscopic analysis (reference value: 2.73 +/- 0.16%). Type of series: functional. Also on record: scale not given: the % may be the effect or the level left.

For series [12], the system named is Plasmodium berghei. Nature of the series: Antimalarial activity against […] Plasmodium berghei ANKA infected in C57BL/6 mouse assessed as clearance of parasite from blood of mouse at 100 mg/kg, ip administered 3 to 9 days post infection by Geimsa staining based microscopic analysis. In kind it is functional, organism-based. More on the design: dose 100 mg/kg. In a few lines: as §1

Series [13] has as its system Plasmodium falciparum. The series can be described thus: Antimalarial activity against chloroquine-sensitive Plasmodium falciparum NF54 infected in human erythrocytes assessed as inhibition of parasite growth at 2.5 to 10 uM after 72 hrs by Geimsa staining based light microscopic analysis. Type of series: functional, organism-based.
Series [14] has as its system Plasmodium berghei. The series can be described thus: Antimalarial activity against […] Plasmodium berghei ANKA infected in C57BL/6 mouse assessed as protection against cerebral malaria at 80 mg/kg, ip administered 3 to 9 days post infection by Geimsa staining based microscopic analysis. Type of series: functional, organism-based. Also on record: dose 80 mg/kg. In a few lines: as §1

Series [15] concerns Mus musculus. Nature of the series: Toxicity in […] Plasmodium berghei ANKA infected C57BL/6 mouse assessed as mortality with anemia at 80 mg/kg, ip administered 3 to 9 days post infection measured on day 10. Type of series: organism-based. Also on record: dose 80 mg/kg, route intraperitoneal. Conditions: in vivo. In a few lines:
as §1

For series [16], the system named is Plasmodium berghei. The series can be described thus: Antimalarial activity against […] Plasmodium berghei ANKA infected in C57BL/6 mouse assessed as clearance of parasite from blood of mouse at 80 mg/kg, ip administered 3 to 9 days post infection by Geimsa staining based microscopic analysis. More on the design: dose 80 mg/kg. Type of series: functional, organism-based. In a few lines:
as §1

Series [17] relates to Plasmodium berghei. The series can be described thus: Antimalarial activity against […] Plasmodium berghei ANKA infected in C57BL/6 mouse assessed as clearance of parasite from blood of mouse at 150 mg/kg, ip administered 3 to 9 days post infection measured on day 5 to 7 by Geimsa staining based microscopic analysis. More on the design: dose 150 mg/kg. Type of series: functional, organism-based. The method, boiled down: as §1

In series [18] the test system is Plasmodium falciparum. Nature of the series: Antimalarial activity against chloroquine-sensitive Plasmodium falciparum NF54 infected in human erythrocytes assessed as reduction of parasitemia level at 10 uM after 1 day by Geimsa staining based light microscopic analysis (reference value: 0.97 +/- 0.1%). Type of series: functional. More on the design: scale not given: the % may be the effect or the level left.

Series [19] concerns Plasmodium falciparum. The series can be described thus: Antimalarial activity against chloroquine-sensitive Plasmodium falciparum NF54 infected in human erythrocytes assessed as reduction of parasitemia level at 10 uM after 4 days by Geimsa staining based light microscopic analysis (reference value: 2.73 +/- 0.16%). In kind it is functional. Also on record: scale not given: the % may be the effect or the level left.

The subject of series [20] is Plasmodium falciparum. The series can be described thus: Antimalarial activity against chloroquine-sensitive Plasmodium falciparum NF54 infected in human erythrocytes assessed as reduction of parasitemia level at 10 uM after 3 days by Geimsa staining based light microscopic analysis (reference value: 2.55 +/- 0.21%). Type of series: functional. More on the design: scale not given: the % may be the effect or the level left.

Series [21] concerns Plasmodium falciparum. Nature of the series: Antimalarial activity against chloroquine-sensitive Plasmodium falciparum NF54 infected in human erythrocytes assessed as reduction of parasitemia level at 10 uM after 2 days by Geimsa staining based light microscopic analysis (reference value: 1.21 +/- 0.12%). More on the design: scale not given: the % may be the effect or the level left. In kind it is functional.

In series [22] the test system is Plasmodium falciparum. Nature of the series: Antimalarial activity against chloroquine-sensitive Plasmodium falciparum NF54 infected in human erythrocytes assessed as reduction of parasitemia level at 0.032 uM after 4 days by Geimsa staining based light microscopic analysis (reference value: 2.73 +/- 0.16%). In kind it is functional. More on the design: scale not given: the % may be the effect or the level left.

For series [23], the system named is Plasmodium falciparum. Nature of the series: Antimalarial activity against chloroquine-sensitive Plasmodium falciparum NF54 infected in human erythrocytes assessed as reduction of parasitemia level at 0.032 uM after 1 day by Geimsa staining based light microscopic analysis (reference value: 0.97 +/- 0.1%). Type of series: functional. Also on record: scale not given: the % may be the effect or the level left.

Series [24] relates to Plasmodium falciparum. The series can be described thus: Antimalarial activity against chloroquine-sensitive Plasmodium falciparum NF54 infected in human erythrocytes assessed as reduction of parasitemia level at 0.032 uM after 2 days by Geimsa staining based light microscopic analysis (reference value: 1.21 +/- 0.12%). In kind it is functional. Also on record: scale not given: the % may be the effect or the level left.

In series [25] the test system is Plasmodium berghei. Nature of the series: Antimalarial activity against […] Plasmodium berghei ANKA infected in C57BL/6 mouse assessed as clearance of parasite from blood of mouse at 25 mg/kg, ip administered 3 to 9 days post infection by Geimsa staining based microscopic analysis. Type of series: functional, organism-based. More on the design: dose 25 mg/kg. The method, boiled down:
as §1

In series [26] the test system is Plasmodium falciparum. The series can be described thus: Antimalarial activity against chloroquine-sensitive Plasmodium falciparum NF54 infected in human erythrocytes assessed as reduction of parasitemia level at 0.032 uM after 3 days by Geimsa staining based light microscopic analysis (reference value: 2.55 +/- 0.21%). In kind it is functional. Also on record: scale not given: the % may be the effect or the level left.

Calls of active or inactive are those of the source. The calls are words filed in the database; no cut-off is given here.

Take `Oc1c(-c2cc3nc4ccccc4nc3c3ccccc23)ccc2ccccc12`: the Activity is 0.11% in series [1], 0.02% in [2], 0.27% in series [4] and 0% in [5]. Besides, the IC50 (usually the point on the concentration scale where inhibition reaches its midpoint) in series [3] was found to be 0.88 µM.
With `Oc1ccc2ccccc2c1-c1cc2nc3cc(Cl)c(Cl)cc3nc2c2ccccc12`, the Activity in series [6] is reported as 0.14%; in [7], “Toxic”; in series [8], 0%; in series [10], 0.01%; in series [11], 0%. Further, in [9], the result was Active. For the same compound, the concentration for half-maximal inhibition (IC50) in series [3] is 5.05 µM. Besides, the outcome in series [12] was inactive.
Turning to `Oc1c(-c2cc3nc4ncccc4nc3c3ccccc23)ccc2ccccc12`, the inhibition result in series [13] is “inactive”.
Consider `O=C1C=C(c2ccc3ccccc3c2O)c2ccccc2C1=O`, for which, in series [13], the inhibition entry is “inactive”.
In the case of `Oc1ccc2ccccc2c1-c1cc2nc3ccccc3nc2c2ccccc12`, the outcome in series [14] was Active. The Activity in [6] is given as 0.23%; in series [8] it was 0.02%; in series [15], “Toxic”; in [10], 0.07%; in series [11], 0%. The IC50 in [3] came to 4.11 µM. Besides, in series [16], the outcome was inactive.
Turning to `Oc1ccc2cc(Br)ccc2c1-c1cc2nc3ccccc3nc2c2ccc(Br)cc12`, in [17], the result was Active. Besides, the Activity came out at 0.14% in [18], 0% in series [19], 0% in series [20] and 0.01% in [21]. Besides, the IC50 in series [3] turned out to be 0.64 µM.
On to `Oc1c(-c2cc3nc4cc(Cl)c(Cl)cc4nc3c3ccccc23)ccc2ccccc12`, for which the Activity turned out to be 0.15% in series [1], 0% in series [2], 0.17% in series [4] and 0% in series [5]. Moreover, in series [3], the IC50 was 0.51 µM.
As to `Oc1ccc2ccccc2c1-c1cc2nc3ncccc3nc2c2ccccc12`, the Activity is 0.04% in [6]; “Toxic” in [7]; 0% in [8]; 0% in series [10]; 0% in series [11]. Further, the outcome in [9] was Active. In addition, the half-inhibitory concentration (IC50) in series [3] came out at 5.23 µM. Moreover, in series [12], the result was inactive.
On to `CCN(CC)CCCC(C)Nc1ccnc2cc(Cl)ccc12` (stereo not drawn) [CHLOROQUINE], for which the Activity is given as 0% in series [22], 0.06% in [23], 0% in series [24] and 0% in [26]. For the same compound, the result in series [25] was inactive.
Consider `Nc1nnc2cc(-c3c(O)ccc4ccccc34)c3ccccc3c2n1`, for which, in series [13], the inhibition result was “inactive”.
Still for that read-out and setting: under `O=C(O)c1cnc2cc(-c3ccc4ccccc4c3O)c3ccccc3c2n1` stands “inactive”.
`Oc1ccc2ccccc2c1-c1cc2c(c3ccccc13)=NC1(CCCCC1)N=2`: the inhibition result in [13] is “inactive”.
On to `O=C(O)c1cnc2cc(-c3c(O)ccc4ccccc34)c3ccccc3c2n1`, for which the inhibition result in series [13] was “inactive”.
Consider `Oc1c(-c2cc3nc4c(O)nc(S)nc4nc3c3ccccc23)ccc2ccccc12`, for which the inhibition result in series [13] is “inactive”.
In the case of `O/N=C1/C=C(c2c(O)ccc3ccccc23)c2ccccc2/C1=N/O`, the Activity in series [18] was 0.94%; in [19] it was 0%; in series [20], 0.04%; in series [21], 0.2%. For the same compound, the IC50 in [3] amounted to 3.73 µM.
As to `Oc1ccc2ccccc2c1-c1cc2nc3c(O)nc(S)nc3nc2c2ccccc12`, the inhibition entry in series [13] was “inactive”.
